From ChEMBL document CHEMBL1149713, “1,2,4-benzothiadiazine linked pyrrolo[2,1-c][1,4]benzodiazepine conjugates: synthesis, DNA-binding affinity and cytotoxicity” (Bioorg Med Chem Lett, 2007) come the findings set out here.

The structures appear in SMILES notation. pIC50: −log10 of the molar value.

The test system of assay [1] is DNA. Put plainly: Binding affinity to calf thymus DNA at 20 uM after 18 hrs by thermal denaturation assay. Particulars: Bos taurus. The assay is classed as nucleic-acid assay.
The test system of assay [2] is DNA. The experiment in a line: Binding affinity to calf thymus DNA at 20 uM after 36 hrs by thermal denaturation assay. The assay is classed as nucleic-acid assay. Particulars: Bos taurus.
Assay [3] concerns HOP-62. Put plainly: Cytotoxicity against human Hop62 cells. It counts as functional, cell-based. A digest of the protocol:
(§1)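 Sulforhodamine B (SRB) assay in human cancer cell lines: lung (A549, Hop62), breast (Zr-75-1), oral (DWD, KB, Gurav), prostate (PC3). IC50 in µM, mean of three determinations. Adriamycin as reference. Where IC50 was not reached within the concentrations tested, no value is given.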

Assay [4] concerns ZR-75-1. The experiment in a line: Cytotoxicity against human Zr75-1 cells. The assay is classed as functional, cell-based. A digest of the protocol:
as §1

Assay [5] relates to KB. The experiment in a line: Cytotoxicity against human KB cells. The assay is classed as functional, cell-based. A digest of the protocol: as §1
The subject of assay [6] is PC-3. Put plainly: Cytotoxicity against human PC3 cells. It counts as functional, cell-based. A digest of the protocol:
as §1

The test system of assay [7] is A549. The experiment in a line: Cytotoxicity against human A549 cells. The assay is classed as functional, cell-based. A digest of the protocol:
as §1

A short description of assay [8]: Cytotoxicity against human Gurav cells. The assay is classed as functional, cell-based. A digest of the protocol:
as §1

A short description of assay [9]: Cytotoxicity against human DWD cells. It counts as functional, cell-based. A digest of the protocol: as §1

`COc1cc2c(cc1O)N=C[C@@H]1CCCN1C2=O`: the ΔTm in assay [1] and in [2] was 0.7 °C throughout.

For `COc1cc2c(cc1OCCCCN1CCN(C3=NS(=O)(=O)c4ccccc4N3c3ccccc3)CC1)N=C[C@@H]1CCCN1C2=O`, the ΔTm in assay [1] and in assay [2] was 4.1 °C in each case. In addition, the negative logarithm of the IC50 (pIC50) in assay [3] was 3.43; in assay [4], 6.82; in [5] it was 4.53; in assay [6], 3.45.

`COc1cc2c(cc1OCCCCCN1CCN(C3=NS(=O)(=O)c4ccccc4N3C(C)C)CC1)N=C[C@@H]1CCCN1C2=O`: the values for the ΔTm in [1] and in [2] were 6.4 °C and 6.7 °C, respectively. For the same compound, the pIC50 in assay [7] was 4.52; in assay [3], 4.55; in [4], 6.92; in assay [5], 5.61; in assay [8], 4.58; in [9], 4.56. This compound had a pIC50 in [6] of 4.56.

Consider `COc1cc2c(cc1OCCCCN1CCN(C3=NS(=O)(=O)c4ccccc4N3C(C)C)CC1)N=C[C@@H]1CCCN1C2=O`, for which the ΔTm in [1] worked out at 4.2 °C; in [2] it was 4.3 °C. Besides, the figures for the pIC50 in assay [3], in assay [4] and in [5] were 3.46, 5.65 and 4.58, respectively.

With `COc1cccc2c1C(=O)c1c(O)c3c(c(O)c1C2=O)C[C@@](O)(C(=O)CO)C[C@@H]3O[C@H]1C[C@H](N)[C@H](O)[C@H](C)O1` [DOXORUBICIN], the negative-log IC50 (pIC50) in [4] is 5.63; in assay [5], 6.77; in assay [9], 4.60; in assay [6], 5.65.

`COc1cc2c(cc1OCCCCCN1CCN(C3=NS(=O)(=O)c4ccccc4N3c3ccccc3)CC1)N=C[C@@H]1CCCN1C2=O`: the ΔTm in assay [1] was determined as 4.4 °C; in assay [2], 4.6 °C. The pIC50 in [7] is 4.52; in assay [5], 5.64; in assay [8], 3.45; in [6], 5.63.
